Test results from ChEMBL document CHEMBL2062435, “Synthesis and in vitro antibacterial activity of gemifloxacin derivatives containing a substituted benzyloxime moiety” (2012).

Experiments:
Assay type in all cases: functional
[1] = system: Staphylococcus epidermidis; experiment: Antimicrobial activity against extended spectrum beta-lactamases-producing methicillin-resistant Staphylococcus epidermidis 10-10 after 18-24 hrs by two-fold serial dilution method
How it was run: (§1)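 Agar twofold serial dilution MIC against clinical isolates. MIC was taken as the lowest concentration giving complete inhibition of bacterial growth after incubation at 35 °C for 18-24 h.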

Escherichia coli [2] = experiment: Antimicrobial activity against extended spectrum beta-lactamases-producing Escherichia coli 10-2 after 18-24 hrs by two-fold serial dilution method
How it was run: (§2)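 Agar-medium twofold serial dilution against Gram-positive and Gram-negative strains; MIC taken as the lowest compound concentration giving complete inhibition of bacterial growth after incubation at 35 °C for 18-24 h.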

Enterococcus faecium [3] = experiment: Antimicrobial activity against Enterococcus faecium 10-9 after 18-24 hrs by two-fold serial dilution method; how it was run: as §2
Streptococcus pneumoniae [4] = experiment: Antimicrobial activity against extended spectrum beta-lactamases-producing Streptococcus pneumoniae 10-4 after 18-24 hrs by two-fold serial dilution method; how it was run: as §2
Escherichia coli [5] = experiment: Antimicrobial activity against Escherichia coli ATCC 25922 after 18-24 hrs by two-fold serial dilution method; how it was run: as §2
Pseudomonas aeruginosa [6] = experiment: Antimicrobial activity against extended spectrum beta-lactamases-producing Pseudomonas aeruginosa 10-20 after 18-24 hrs by two-fold serial dilution method; how it was run: as §2
Pseudomonas aeruginosa [7] = experiment: Antimicrobial activity against extended spectrum beta-lactamases-producing Pseudomonas aeruginosa 10-18 after 18-24 hrs by two-fold serial dilution method; how it was run: as §2
Pseudomonas aeruginosa [8] = experiment: Antimicrobial activity against extended spectrum beta-lactamases-producing Pseudomonas aeruginosa 10-5 after 18-24 hrs by two-fold serial dilution method; how it was run: as §2
Enterococcus faecium [9] = experiment: Antimicrobial activity against Enterococcus faecium 10-5 after 18-24 hrs by two-fold serial dilution method; how it was run: as §2
Escherichia coli [10] = experiment: Antimicrobial activity against extended spectrum beta-lactamases-producing Escherichia coli 10-3 after 18-24 hrs by two-fold serial dilution method; how it was run: as §2
Pseudomonas aeruginosa [11] = experiment: Antimicrobial activity against extended spectrum beta-lactamases-producing Pseudomonas aeruginosa 10-9 after 18-24 hrs by two-fold serial dilution method; how it was run: as §2
Staphylococcus aureus [12] = experiment: Antimicrobial activity against extended spectrum beta-lactamases-producing methicillin-sensitive Staphylococcus aureus 10-14 after 18-24 hrs by two-fold serial dilution method; how it was run: as §2
[13] = system: Staphylococcus epidermidis; experiment: Antimicrobial activity against extended spectrum beta-lactamases-producing methicillin-sensitive Staphylococcus epidermidis 10-13 after 18-24 hrs by two-fold serial dilution method; how it was run: as §2
Staphylococcus aureus [14] = experiment: Antimicrobial activity against extended spectrum beta-lactamases-producing methicillin-resistant Staphylococcus aureus 10-15 after 18-24 hrs by two-fold serial dilution method; how it was run: as §1
Escherichia coli [15] = experiment: Antimicrobial activity against extended spectrum beta-lactamases-producing Escherichia coli 10-4 after 18-24 hrs by two-fold serial dilution method; how it was run: as §2
Klebsiella pneumoniae [16] = experiment: Antimicrobial activity against extended spectrum beta-lactamases-producing Klebsiella pneumoniae 10-3 after 18-24 hrs by two-fold serial dilution method; how it was run: as §2
Klebsiella pneumoniae [17] = experiment: Antimicrobial activity against extended spectrum beta-lactamases-producing Klebsiella pneumoniae 10-2 after 18-24 hrs by two-fold serial dilution method; how it was run: as §2
[18] = system: Staphylococcus epidermidis; experiment: Antimicrobial activity against extended spectrum beta-lactamases-producing methicillin-sensitive Staphylococcus epidermidis 10-11 after 18-24 hrs by two-fold serial dilution method; how it was run: as §2
Escherichia coli [19] = experiment: Antimicrobial activity against Escherichia coli 10-3 after 18-24 hrs by two-fold serial dilution method; how it was run: as §2
Enterococcus faecalis [20] = experiment: Antimicrobial activity against Enterococcus faecalis 10-6 after 18-24 hrs by two-fold serial dilution method; how it was run: as §2
Klebsiella pneumoniae [21] = experiment: Antimicrobial activity against Klebsiella pneumoniae 10-4 after 18-24 hrs by two-fold serial dilution method; how it was run: as §2
Escherichia coli [22] = experiment: Antimicrobial activity against Escherichia coli 10-1 after 18-24 hrs by two-fold serial dilution method; how it was run: as §2
Staphylococcus aureus [23] = experiment: Antimicrobial activity against extended spectrum beta-lactamases-producing methicillin-resistant Staphylococcus aureus 10-11 after 18-24 hrs by two-fold serial dilution method; how it was run: as §1
Enterococcus faecalis [24] = experiment: Antimicrobial activity against Enterococcus faecalis 10-7 after 18-24 hrs by two-fold serial dilution method; how it was run: as §2
Staphylococcus aureus [25] = experiment: Antimicrobial activity against extended spectrum beta-lactamases-producing methicillin-sensitive Staphylococcus aureus 10-13 after 18-24 hrs by two-fold serial dilution method; how it was run: as §2
Pseudomonas aeruginosa [26] = experiment: Antimicrobial activity against Pseudomonas aeruginosa 10-12 after 18-24 hrs by two-fold serial dilution method; how it was run: as §2
[27] = system: Staphylococcus epidermidis; experiment: Antimicrobial activity against extended spectrum beta-lactamases-producing methicillin-resistant Staphylococcus epidermidis 10-13 after 18-24 hrs by two-fold serial dilution method; how it was run: as §1
Klebsiella pneumoniae [28] = experiment: Antimicrobial activity against Klebsiella pneumoniae 10-3 after 18-24 hrs by two-fold serial dilution method; how it was run: as §2
Escherichia coli [29] = experiment: Antimicrobial activity against Escherichia coli 10-2 after 18-24 hrs by two-fold serial dilution method; how it was run: as §2
Klebsiella pneumoniae [30] = experiment: Antimicrobial activity against extended spectrum beta-lactamases-producing Klebsiella pneumoniae 10-1 after 18-24 hrs by two-fold serial dilution method; how it was run: as §2
Streptococcus pneumoniae [31] = experiment: Antimicrobial activity against extended spectrum beta-lactamases-producing Streptococcus pneumoniae 10-1 after 18-24 hrs by two-fold serial dilution method; how it was run: as §2
[32] = system: Staphylococcus epidermidis; experiment: Antimicrobial activity against extended spectrum beta-lactamases-producing methicillin-sensitive Staphylococcus epidermidis 10-15 after 18-24 hrs by two-fold serial dilution method; how it was run: as §2
Pseudomonas aeruginosa [33] = experiment: Antimicrobial activity against extended spectrum beta-lactamases-producing Pseudomonas aeruginosa 10-15 after 18-24 hrs by two-fold serial dilution method; how it was run: as §2
Klebsiella pneumoniae [34] = experiment: Antimicrobial activity against Klebsiella pneumoniae 10-2 after 18-24 hrs by two-fold serial dilution method; how it was run: as §2
Staphylococcus aureus [35] = experiment: Antimicrobial activity against Staphylococcus aureus ATCC […] after 18-24 hrs by two-fold serial dilution method; how it was run: as §2
Enterococcus faecalis [36] = experiment: Antimicrobial activity against Enterococcus faecalis 10-5 after 18-24 hrs by two-fold serial dilution method; how it was run: as §2

`COc1cc(F)c(CO/N=C2\CN(c3nc4c(cc3F)c(=O)c(C(=O)O)cn4C3CC3)CC2CN)cc1OC.CS(=O)(=O)O` (racemic) was tested, and the MIC [1] was 0.5 µg/mL, the MIC (Escherichia coli [2]) was > 128 µg/mL and the MIC (Enterococcus faecium [3]) was 8 µg/mL. For the same molecule, the MIC (Streptococcus pneumoniae [4]) was 0.03 µg/mL, the MIC (Escherichia coli [5]) was 0.125 µg/mL and the MIC (Pseudomonas aeruginosa [6]) was > 128 µg/mL. For the same molecule, the MIC (Pseudomonas aeruginosa [7]) was > 128 µg/mL, the MIC (Pseudomonas aeruginosa [8]) was > 128 µg/mL and the MIC (Enterococcus faecium [9]) was 4 µg/mL. For the same molecule, the MIC (Escherichia coli [10]) was > 128 µg/mL, the MIC (Pseudomonas aeruginosa [11]) was > 128 µg/mL and the MIC (Staphylococcus aureus [12]) was 0.03 µg/mL. The MIC [13] was 0.03 µg/mL, the MIC (Staphylococcus aureus [14]) was 0.125 µg/mL and the MIC (Escherichia coli [15]) was > 128 µg/mL. For the same molecule, the MIC (Klebsiella pneumoniae [16]) was > 128 µg/mL, the MIC (Klebsiella pneumoniae [17]) was > 128 µg/mL and the MIC [18] was 1 µg/mL. The MIC (Escherichia coli [19]) was > 128 µg/mL, the MIC (Enterococcus faecalis [20]) was 2 µg/mL and the MIC (Klebsiella pneumoniae [21]) was > 128 µg/mL. The MIC (Escherichia coli [22]) was > 128 µg/mL, the MIC (Staphylococcus aureus [23]) was 1 µg/mL and the MIC (Enterococcus faecalis [24]) was 1 µg/mL. The MIC (Staphylococcus aureus [25]) was 0.03 µg/mL, the MIC (Pseudomonas aeruginosa [26]) was > 128 µg/mL and the MIC [27] was 0.25 µg/mL. For the same molecule, the MIC (Klebsiella pneumoniae [28]) was > 128 µg/mL, the MIC (Escherichia coli [29]) was > 128 µg/mL and the MIC (Klebsiella pneumoniae [30]) was > 128 µg/mL. The MIC (Streptococcus pneumoniae [31]) was 0.25 µg/mL, the MIC [32] was 2 µg/mL and the MIC (Pseudomonas aeruginosa [33]) was > 128 µg/mL. The MIC (Klebsiella pneumoniae [34]) was > 128 µg/mL, the MIC (Staphylococcus aureus [35]) was 0.03 µg/mL and the MIC (Enterococcus faecalis [36]) was 0.25 µg/mL.
With `CS(=O)(=O)O.NCC1CN(c2nc3c(cc2F)c(=O)c(C(=O)O)cn3C2CC2)C/C1=N\OCc1ccc2c(c1)OCO2` (racemic) the MIC [1] was 1 µg/mL, the MIC (Escherichia coli [2]) was > 128 µg/mL and the MIC (Enterococcus faecium [3]) was 4 µg/mL. For the same molecule, the MIC (Streptococcus pneumoniae [4]) was 2 µg/mL, the MIC (Escherichia coli [5]) was 0.125 µg/mL and the MIC (Pseudomonas aeruginosa [6]) was 0.25 µg/mL. The MIC (Pseudomonas aeruginosa [7]) was 2 µg/mL, the MIC (Pseudomonas aeruginosa [8]) was 8 µg/mL and the MIC (Enterococcus faecium [9]) was 4 µg/mL. For the same molecule, the MIC (Escherichia coli [10]) was 16 µg/mL, the MIC (Pseudomonas aeruginosa [11]) was 4 µg/mL and the MIC (Staphylococcus aureus [12]) was 0.03 µg/mL. For the same molecule, the MIC [13] was 1 µg/mL, the MIC (Staphylococcus aureus [14]) was 0.5 µg/mL and the MIC (Escherichia coli [15]) was 2 µg/mL. For the same molecule, the MIC (Klebsiella pneumoniae [16]) was 128 µg/mL, the MIC (Klebsiella pneumoniae [17]) was > 128 µg/mL and the MIC [18] was 2 µg/mL. The MIC (Escherichia coli [19]) was 8 µg/mL, the MIC (Enterococcus faecalis [20]) was 2 µg/mL and the MIC (Klebsiella pneumoniae [21]) was > 128 µg/mL. The MIC (Escherichia coli [22]) was 32 µg/mL, the MIC (Staphylococcus aureus [23]) was 1 µg/mL and the MIC (Enterococcus faecalis [24]) was 1 µg/mL. The MIC (Staphylococcus aureus [25]) was 0.5 µg/mL, the MIC (Pseudomonas aeruginosa [26]) was 0.06 µg/mL and the MIC [27] was 0.5 µg/mL. The MIC (Klebsiella pneumoniae [28]) was 2 µg/mL, the MIC (Escherichia coli [29]) was 2 µg/mL and the MIC (Klebsiella pneumoniae [30]) was 128 µg/mL. The MIC (Streptococcus pneumoniae [31]) was 1 µg/mL, the MIC [32] was 4 µg/mL and the MIC (Pseudomonas aeruginosa [33]) was 4 µg/mL. It also gave an MIC (Klebsiella pneumoniae [34]) of 2 µg/mL, an MIC (Staphylococcus aureus [35]) of 0.06 µg/mL and an MIC (Enterococcus faecalis [36]) of 0.5 µg/mL.
In the case of `COc1cc(CO/N=C2\CN(c3nc4c(cc3F)c(=O)c(C(=O)O)cn4C3CC3)CC2CN)ccc1OCc1ccccc1.CS(=O)(=O)O` (racemic), the MIC [1] is reported as 4 µg/mL, the MIC (Escherichia coli [2]) is reported as > 128 µg/mL and the MIC (Enterococcus faecium [3]) is reported as 16 µg/mL. The MIC (Streptococcus pneumoniae [4]) was 16 µg/mL, the MIC (Escherichia coli [5]) was 2 µg/mL and the MIC (Pseudomonas aeruginosa [6]) was 0.06 µg/mL. It also gave an MIC (Pseudomonas aeruginosa [7]) of 16 µg/mL, an MIC (Pseudomonas aeruginosa [8]) of 16 µg/mL and an MIC (Enterococcus faecium [9]) of 16 µg/mL. The MIC (Escherichia coli [10]) was > 128 µg/mL, the MIC (Pseudomonas aeruginosa [11]) was 16 µg/mL and the MIC (Staphylococcus aureus [12]) was < 0.008 µg/mL. For the same molecule, the MIC [13] was 2 µg/mL, the MIC (Staphylococcus aureus [14]) was 0.5 µg/mL and the MIC (Escherichia coli [15]) was 32 µg/mL. The MIC (Klebsiella pneumoniae [16]) was > 128 µg/mL, the MIC (Klebsiella pneumoniae [17]) was > 128 µg/mL and the MIC [18] was 8 µg/mL. The MIC (Escherichia coli [19]) was > 128 µg/mL, the MIC (Enterococcus faecalis [20]) was 8 µg/mL and the MIC (Klebsiella pneumoniae [21]) was > 128 µg/mL. The MIC (Escherichia coli [22]) was > 128 µg/mL, the MIC (Staphylococcus aureus [23]) was 4 µg/mL and the MIC (Enterococcus faecalis [24]) was 4 µg/mL. The MIC (Staphylococcus aureus [25]) was 4 µg/mL, the MIC (Pseudomonas aeruginosa [26]) was < 0.008 µg/mL and the MIC [27] was 1 µg/mL. The MIC (Klebsiella pneumoniae [28]) was 32 µg/mL, the MIC (Escherichia coli [29]) was 16 µg/mL and the MIC (Klebsiella pneumoniae [30]) was > 128 µg/mL. For the same molecule, the MIC (Streptococcus pneumoniae [31]) was 4 µg/mL, the MIC [32] was 8 µg/mL and the MIC (Pseudomonas aeruginosa [33]) was 32 µg/mL. The MIC (Klebsiella pneumoniae [34]) was > 128 µg/mL, the MIC (Staphylococcus aureus [35]) was < 0.008 µg/mL and the MIC (Enterococcus faecalis [36]) was 4 µg/mL.
